An excerpt weighted towards active compounds, which were near 11% of everything screened.
Diaphorase inh – counter-screen for diaphorase-based assays: diaphorase inhibitors and chemical oxidizers | diaphorase resazurin-to-resorufin fluorescence, NADH, 16 min; bacterial (C. kluyveri) enzyme, not human | inhibition, % at 20 µM | actives 0.69% (n = 190,000);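 active = primary screen inhibition at 20 µM above a set limit, cut at about 50% in these data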;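 note: plate controls were DMSO with full reaction for no effect and wells lacking NADH for full effect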
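material = Clostridium kluyveri diaphorase enzyme | amount = 0.14 U/mL diaphorase, enzyme working solution | schedule = incubation 16 min, room temperature | detection = fluorescence of resorufin formed from resazurin, Ex 544/Em 590 nm | benchmarks = positive control minus NADH, DMSO neutral control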
L major viab – Leishmania major promastigote growth inhibition; Leishmania major promastigotes, resazurin fluorescence viability; inhibition, % at 10 µM; actives 9% (n = 200,000); AID 1063;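 note: promastigotes grown with compound for 44 hours at 28 °C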
WT yeast gro inh – growth inhibition of WT yeast, mitochondrial fusion screen; mitochondrial fusion phenotypic screen, WT strain; inhibition, % at 10 µM; actives 2.1% (n = 190,000); AID 1362; in the data active = inhibition above about 58%; tested in S. cerevisiae
G6PDH counter – counter-screen for G6PDH assay hits: L. mesenteroides G6PDH inhibition. Purified L. mesenteroides G6PDH, diaphorase/resazurin coupled fluorescence, 45 min. inhibition, % at 5 µM. actives 0.12% (n = 200,000)
Diaph act CS – activates diaphorase or chemically reduces, flagging diaphorase assay artifacts; Diaphorase/resazurin coupled assay, resorufin fluorescence, 16 min; stronger effect = higher value; 1 = vehicle wells, 0 = NADH-free wells; AID 1229; actives 0.005% (n = 190,000); activation factor at 20 µM;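 active = diaphorase activity raised at least twofold by the compound at 20 µM; inactive = activation factor below 2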
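test system = bacterial diaphorase enzyme (C. kluyveri) | quantity = enzyme 0.07 U/mL final | reagent = NADH substrate 0.114 mM plus resazurin dye 0.1 mM, final | incubation = 16 min enzyme reaction, ambient temperature | buffer or medium = HEPES pH 7.4 buffer with MgCl2 and Tween 20 | signal = fluorescence of resorufin, 544 nm excitation, 590 nm emission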
Numbers without * were called inactive; / = no result shown. Cut-off read from the data, not from the text of the source, unless noted: active = inhibition above about 50%; inactive = the rest.

SMILES	Diaphorase inh	L major viab	WT yeast gro inh	G6PDH counter	Diaph act CS
CC(=O)OC1(c2ccccc2)CCN(C2CCCCC2)CC1C (stereo unspecified)	19	16	10	4	0.8
COc1cccc(C(=O)C2CCCN(Cc3ccccn3)C2)c1 (stereo unspecified)	15	2	10	12	0.8
CCN1CCN(c2ccc([N+](=O)[O-])cc2C=C2C(=O)NC(=O)NC2=O)CC1	11	60*	14	13	0.9
Cc1ccc(S(=O)(=O)N(C)CCCC(=O)N2CCN(c3ccccn3)CC2)cc1	16	90*	2	6	0.8
CCN(c1ccc(C(O)(C(=O)OC)C(F)(F)F)cc1)S(=O)(=O)c1ccc(C)cc1 (stereo unspecified)	23	89*	2	3	0.8
COc1ccc(-c2cc(C(F)(F)F)n3nc(C(=O)N4CCC5(CC4)OCCO5)cc3n2)cc1OC	20	7	16	3	0.8
O=C1/C(=C/c2cccc([N+](=O)[O-])c2)N2CCC1CC2	-2	33	-19	13	1
O=C(c1ccccc1)c1cn(CC(=O)N2CCCc3ccccc32)c2ccccc12	10	95*	-1	8	0.9
Cc1cc(OCC(=O)Nc2c(C)n(C)n(-c3ccccc3)c2=O)c2c3c(c(=O)oc2c1)CCC3	25	/	/	-1	0.8
CN1C(=O)C(=Cc2ccc(OCCN(C)c3ccccn3)cc2)C(=O)N(C)C1=O	-3	-4	0	4	1
CN1C[C@@H]2C[C@@H](c3cccn3-c3ccccn3)N3CCC[C@@]23C1=O	25	-1	-10	16	0.7
N[C@@H](Cc1c[nH]c2ccccc12)c1nnc(SCc2ccccc2F)o1	-3	-2	5	2	1
COc1cccc(C2CC3C(=O)C=CC2N3Cc2ccccc2)c1 (stereo unspecified)	35	99*	10	-3	0.6
NNC(=O)c1ccc(Cl)cc1	11	-7	8	-8	0.9
Cc1cc([N+](=O)[O-])c(Cl)cc1NC(=O)C(C)C	8	58*	-6	7	0.9
Cc1cccc(N2C(=O)NC(=O)/C(=C\c3cccn3-c3ccc(Cl)cc3)C2=O)c1	7	47	-16	10	0.9
Cc1cc(C)cc(N2C(=O)NC(=O)/C(=C/c3cccn3-c3ccc(Cl)cc3)C2=O)c1	-12	98*	2	9	1.1
CCOC(=O)N(C)c1ccc(C(O)(C(=O)OC)C(F)(F)F)cc1 (stereo unspecified)	0	93*	-6	11	1
CN1C(=O)CN=C(c2ccccc2)c2cc([N+](=O)[O-])ccc21	12	/	-17	5	0.9
CCN(CC)c1ccc(CN(C)CCc2ccc(OC)c(OC)c2)cc1	17	63*	-2	4	0.8
CC(N)C(=O)c1ccco1 (stereo unspecified)	9	-11	10	2	0.9
CCOC(=O)C(O)(c1ccc(N(C)C(=O)c2ccc(Cl)c(Cl)c2)cc1)C(F)(F)F (stereo unspecified)	22	97*	26	8	0.8
O=C1/C(=C/c2cc3c(cc2Cl)OCO3)N2CCC1CC2	27	92*	-9	10	0.7
COc1ccc(CCNCc2ccc(OC)c(OC)c2OC)cc1	0	2	12	12	1
COc1ccc(C2NCc3ccc4c(c3-n3cccc32)OCO4)cc1O (stereo unspecified)	4	74*	4	-2	1
SMILES	Diaphorase inh	L major viab	WT yeast gro inh	G6PDH counter	Diaph act CS
CN1C(=O)CN=C(c2ccccc2)c2cc(Cl)ccc21	25	/	-6	1	0.8
Cc1ccc(C(=O)C2CN3CCC2CC3)cc1 (stereo unspecified)	8	74*	-20	37	0.9
CC(C)(C)c1nc(NCc2ccc3c(c2)OCO3)c2nnn(Cc3ccccc3Cl)c2n1	3	-8	1	6	1
COC(=O)C(O)(c1ccc(N(C)C(=O)c2cccs2)cc1)C(F)(F)F (stereo unspecified)	/	97*	-2	-2	/
CN(C(=O)Oc1ccc(C(=O)c2ccc(Cl)cc2)cc1)c1ccccc1	5	56*	25	8	0.9
O=C(c1c[nH]c2ccc(S(=O)(=O)N3CCOCC3)cc2c1=O)N1CCC2(CC1)OCCO2	-4	-4	11	6	1
O=C(Oc1c(Cl)cc(Cl)c2ccccc12)N1CCCCC1	19	37	73*	2	0.8
Cc1ccc(C2C(S(C)(=O)=O)=C(O)C(=O)N2c2ccccc2)cc1 (stereo unspecified) (tested in a mixture with another compound)	6	-3	-2	3	0.9
CC(=O)c1cc(C#N)c(N2CCN(C)CC2)nc1C	3	-6	0	3	1
O=C(COc1ccc(Br)cc1)N1CCN(C2CCCC2)CC1	3	93*	-3	2	1
c1ccc(C2CC3CC(c4ccco4)N2O3)cc1 (stereo unspecified)	9	0	14	-11	0.9
CCOC(=O)C(O)(c1ccc(N(CC)S(=O)(=O)c2ccc(C)cc2)cc1)C(F)(F)F (stereo unspecified)	25	93*	24	5	0.7
Cc1ccc(CNCCc2ccccc2F)cc1	34	7	-12	17	0.7
Cc1ccnc(NS(=O)(=O)c2ccc(N=Cc3c(O)n(C)c(=O)n(C)c3=O)cc2)n1	0	-3	1	-2	1
CCn1c(O)c(C(c2ccccn2)c2c(O)n(CC)c(=S)[nH]c2=O)c(=O)[nH]c1=S	19	-9	97*	5	0.8
O[C@H]1C2CCC1C(N1CCCCC1)CC2 (stereo partly specified)	15	0	-1	-4	0.8
CN(C)c1ccc(/C=C/C=C2/C(=O)NC(=O)N(c3ccccc3)C2=O)cc1	38	96*	27	13	0.6
Cc1ccc(C(=O)C2CN(C)CC2C(=O)c2ccc(C)cc2)cc1 (stereo unspecified)	10	2	5	-2	0.9
Cc1nn(Cc2ccccc2)c(C)c1C(=O)OCC(=O)NC1CCS(=O)(=O)C1 (stereo unspecified)	12	-6	-21	10	0.9
CCN(CC)c1ccc(CNCCc2ccccc2F)cc1	10	94*	23	9	0.9
COc1ccc2[nH]cc(CCN)c2c1	1	-1	-13	-2	1
CCCNc1nc(OC)nc(N2CC3CC(C2)c2cccc(=O)n2C3)n1 (stereo unspecified)	-2	-4	9	-2	1
CCCCN1C(=O)NC(=O)C2(Cc3c(nc4ccccn4c3=O)N3CCc4ccccc4C32)C1=O (stereo unspecified)	39	89*	21	5	0.6
COc1cc2c(cc1OC)C(C(=O)N(C)C1CCCCC1)C1CCCCN1C2=O (stereo unspecified)	3	59*	7	3	1
Cc1ncc(CN2CCCC(C(=O)c3sccc3C)C2)s1 (stereo unspecified)	5	52*	2	14	1
